Bioassay records: PubChem BioAssay, several laboratories
Ecoli tolC: growth inhibitors of E. coli tolC mutant, primary screen, strain BW25113 ΔtolC::kan, 384-well; growth inhibition, % at 10 µM (by protocol); OD615; hit rate 2.2% among 65,000; AID 573, 2007;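 active = growth inhibition at or above a cutoff equal to the mean over every tested compound plus 3 SD, cut at about 60% in these data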;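 also: growth measured after 20 h incubation at 37 °C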
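Signal: optical density read at 615 nm; Assay system: E. coli ΔtolC::kan strain BW25113; Times: 20 h incubation with compound, 37 °C; Dosing: 10 µM final, single dose.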
PostGolgi ctrl: growth inhibition of yeast control strain, primary screen, counter-screen for post-Golgi transport modulator project | efflux-deficient yeast background strain, growth absorbance A615, 16 h | inhibition, % at 10 µM | hit rate 5% among 98,000
PostGolgi yeast: phenotypic screen on post-Golgi transport, primary screen; post-Golgi transport phenotypic cell assay; inhibition, % at 10 µM; hit rate 0.9% among 98,000;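 also: yeast cells grown in 1536-well plates; yeast grown about 18 h at 30C before absorbance read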
PLAP act: PLAP enzyme activators, biochemical, luminescence, HTS; Alkaline phosphatase, placental type (Homo sapiens), P05187; hit rate 1.2% among 96,000; AID 696, 2007; purified PLAP enzyme, luminescent substrate read-out; stronger effect = higher value; activation fold at 20 µM; in the data active = activation fold above about 2
Target sequence (P05187 whole entry, looked up): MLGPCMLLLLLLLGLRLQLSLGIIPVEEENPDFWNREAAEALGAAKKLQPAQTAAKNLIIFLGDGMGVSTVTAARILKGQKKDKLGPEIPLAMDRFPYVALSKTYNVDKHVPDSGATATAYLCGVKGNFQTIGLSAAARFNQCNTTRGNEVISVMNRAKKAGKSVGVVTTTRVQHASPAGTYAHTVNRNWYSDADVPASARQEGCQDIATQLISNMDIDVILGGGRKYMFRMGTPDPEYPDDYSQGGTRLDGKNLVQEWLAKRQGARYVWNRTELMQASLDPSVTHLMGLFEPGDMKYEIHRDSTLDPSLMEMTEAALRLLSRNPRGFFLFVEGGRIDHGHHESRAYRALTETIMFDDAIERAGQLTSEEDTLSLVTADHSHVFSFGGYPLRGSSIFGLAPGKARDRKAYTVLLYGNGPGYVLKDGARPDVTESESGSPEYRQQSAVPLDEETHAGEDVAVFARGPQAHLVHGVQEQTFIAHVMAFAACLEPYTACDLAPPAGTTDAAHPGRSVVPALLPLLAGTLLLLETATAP
Ecoli WT expand: growth inhibitors of wild-type E. coli, primary screen, strain BW25113, expanded library, OD600; OD600 absorbance; growth inhibition, % at 100 µM; hit rate 0.15% among 98,000; AID 710, 2007;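 active = growth inhibition above about 50% at one test dose, limit read from the data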;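 also: growth measured after 20 h incubation at 37 °C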
HePTP inh: inhibitors of human HePTP phosphatase, primary screen, biochemical, absorbance, leukemia target; Tyrosine-protein phosphatase non-receptor type 7 (Homo sapiens), P35236; recombinant HePTP phosphatase activity, OD absorbance; inhibition, % at 20 µM; hit rate 0.64% among 110,000; AID 521, 2006; in the data active = inhibition above about 50%;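 also: plate controls were vehicle for no effect and reference inhibitor for full effect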
* marks the source's active call; other numbers are inactive results; nt = not tested or not shown; ! = not active in a repeat. Sampled rows, rich in hits. Any-hit rate of the full collection: about 5.4%. Rule as the data show it, unless noted: active = inhibition above about 30%; inactive = the rest.

SMILES	Ecoli tolC	PostGolgi ctrl	PostGolgi yeast	PLAP act	Ecoli WT expand	HePTP inh
CCCCCNC(=O)c1ccc2c(=O)[nH]c3c(C(=O)NCC4CCCO4)sc(=S)n3c2c1 (stereo not given)	100.0*	5.8	-1.0	1.6	-5.0	4.3
CC1(C(=O)N/N=C/c2cccnc2)CC1(Br)Br (stereo not given)	nt	nt	nt	nt	nt	9.3
NC(=S)NN=C1c2cc(S(=O)(=O)NCc3ccco3)ccc2-c2ccc(S(=O)(=O)NCc3ccco3)cc21	nt	nt	nt	nt	nt	1.4
CCC(C)c1ccccc1NC(=O)c1cccnc1 (stereo not given)	1.1	51.6*	-6.6	0.8	0.0	2.9
CCSc1nnc(NC(=O)c2ccc3ccccc3n2)s1	nt	32.7*	13.2	1.1	-4.0	nt
O=S(=O)(Nc1ccc(Cl)cc1)c1ccc2c(c1)OCCO2	nt	nt	nt	nt	nt	-7.3
COc1ccccc1C1CN=NC12CCCc1ccccc1C2=O (stereo not given)	nt	34.9*	-14.3	1	3.0	nt
COc1ccc(S(=O)(=O)N2CCN(c3ccc4nnc(-c5ccc(F)cc5)n4n3)CC2)cc1	22.4	19.6	-1.8	1.5	1.0	-13.3
Cc1ccc(S(=O)(=O)CCC(=O)c2ccc(O)cc2O)cc1	13.0	5.0	-1.9	0.9	50.0*	-3.0
N#C/C(=C\c1cccs1)c1nc(-c2ccc(Cl)cc2Cl)cs1	nt	nt	nt	nt	nt	-5.4
Nc1nnc(CC(=O)N/N=C/c2ccc(Cl)cc2Cl)s1	nt	nt	nt	nt	nt	-3.5
COc1ccc(CNC(=O)CN(Cc2ccccc2)S(=O)(=O)c2ccccc2)cc1	nt	nt	nt	nt	nt	7.7
COc1ccc(CCN2C(=O)/C(=C\c3ccc(C(C)C)cc3)SC2=S)cc1OC	nt	nt	nt	nt	nt	-2.8
COc1ccc(C)cc1NS(=O)(=O)c1ccc(NC(C)=O)cc1	nt	nt	nt	nt	nt	-9.6
Cc1ccc2ccccc2c1COC(=O)c1nonc1N	-7.3	74.5*	-3.9	0.8	-2.0	3.0
COCCN1C(=O)/C(=C\c2ccc(SC)cc2)C(C(=O)OC)=C1C	nt	nt	nt	nt	nt	-8.2
COC(=O)c1ccc(C(=O)OC)c(NC(=O)COc2ccccc2OC)c1	-5.0	3.5	15.6	1.3	0.0	7.7
CCOc1cccc2cc(-c3nnc(NCc4ccco4)s3)c(=O)oc12	5.5	5.1	-9.2	1	-1.0	6.6
NC(=O)N=Nc1c(O)[nH]c2ccccc12	nt	nt	nt	nt	nt	-5.7
Cc1c(NC(=O)c2ccc(Cl)c(Cl)c2)c(=O)n(-c2ccccc2)n1C	nt	nt	nt	nt	nt	9.7
Clc1cccc(N2CCN(Cc3nc(-c4ccccc4)no3)CC2)c1	20.4	34.5*	-5.4	1	1.0	6.9
COc1cccc(OC)c1/C(O)=C(\C#N)c1nc2ccccc2[nH]1	0.8	-1.7	9.6	1.6	2.0	5.7
Cc1cccc(NC(=O)c2sc3nc4c(c(-c5cccs5)c3c2N)CN(C)CC4)c1	nt	5.4	9.9	1.7	-2.0	nt
N/C(=N\c1nc2c(c(=O)[nH]1)CCCC2)Nc1ccccc1	10.7	-10.5	-1.1	1.9	4.0	8.2
CCn1c(Sc2ccc(N)cc2Cl)nc2ccccc21	22.9	45.9*	3.4	0.9	11.0	4.6
SMILES	Ecoli tolC	PostGolgi ctrl	PostGolgi yeast	PLAP act	Ecoli WT expand	HePTP inh
COc1ccc(OCC(=O)N2CCN(C(=O)COc3ccc(Br)cc3)CC2)cc1	-1.9	40.7*	-9.6	1.2	7.0	1.8
CC12CC3CC(C)(C1)CC(CNC(=O)Nc1ccccc1)(C3)C2	nt	nt	nt	nt	nt	-4.6
O=C(O)CCc1nnc2n(Cc3ccc(F)cc3)c(=O)c3ccccc3n12	-21.8	-4.2	43.8*	0.9	-13.0	7.7
Cc1ccc(N(CC(O)CON=C2c3ccccc3-c3ccccc32)S(C)(=O)=O)cc1 (stereo not given)	nt	66.9*	-3.3	1.1	-7.0	nt
O=c1c2ccccc2[nH]c(=S)n1C1CCCCC1	-12.5	16.5	5.5	1	-23.0	-0.4
O=C(COc1ccc(Cl)cc1)N=Nc1c(O)n(CN2CCCC2)c2ccccc12	nt	nt	nt	nt	nt	11.3
Cc1nnc(C)n1/N=C/c1cc(Br)cc(Br)c1O	2.4	10.7	4.3	1	51.0*	6.6
CCOc1ccccc1OC(=O)c1ccco1	-7.8	35.9*	-2.2	1	9.0	3.7
CCOc1ccc(N(CC(=O)Nc2ccc(Cl)cc2)S(=O)(=O)c2ccc(SC)cc2)cc1	nt	nt	nt	nt	nt	7.0
CCOC(=O)C1CCN(CC(O)COc2ccc(C(C)(C)CC)cc2)CC1 (stereo not given)	36.1	79.1*	86.8*	1.5	21.0	0.6
CCOC(=O)c1cnc(-n2nc(C)cc2C)nc1NC1CCCCC1	100.0*	67.0*	87.4*	1.2	12.0	-2.4
CCN(CC)S(=O)(=O)c1ccc(NC(=O)c2ccc(Cl)cc2)cc1	nt	nt	nt	nt	nt	-18.2
COC(=O)C1=C(C)NC(=O)CC1c1cc2c(cc1Br)OCO2 (stereo not given)	7.1	3.6	-6.1	1.4	7.0	-4.4
CC1CCCN(C/C(O)=C(\C#N)c2nc3ccccc3[nH]2)C1 (stereo not given)	-16.0	6.9	-1.7	2*	4.0	3.5
COC(=O)C1=C(CSc2nc3ccccc3o2)NC(=O)NC1c1cc(C)ccc1C (stereo not given)	85.9*	49.2*	-1.4	1.1	10.0	4.7
CCOC(=O)c1c(NC(=O)CNCc2ccccc2)sc2c1CCCCC2	nt	nt	nt	nt	nt	-0.2
O=C(c1ccc(C#Cc2ccccc2)cc1)N1CCN(c2ccccn2)CC1	nt	nt	nt	nt	nt	6.3
CCOC(=O)C1=C(C)NC2=C(C(=O)CC(C)(C)C2)C1c1ccc(N2CCOCC2)cc1 (stereo not given)	nt	nt	nt	nt	nt	-7.4
CCCCN(CCCC)S(=O)(=O)c1ccc(C(=O)Nc2nnc(CSC)o2)cc1	98.8*	-1.9	-4.2	1.2	8.0	6.3
COC(=O)CSc1nc2ccccc2o1	-9.4	-3.2	4.2	1	-7.0	0.4
Clc1ccc(CN2CCC(c3nc4ccc(Cl)cc4[nH]3)CC2)cc1	nt	5.3	9.9	1.5	46.0	nt
CCc1cccc(NC(=O)CSCc2cc(=O)[nH][nH]2)c1	nt	7.2	3.3	2.5*	9.0	nt
CCOC(=O)C1=C(O)/C(=C\c2ccccc2)SC1=Nc1cccc(Cl)c1	nt	nt	nt	nt	nt	7.4
Cc1cccc(C2C3(OC(c4ccc(Br)cc4)C24C(=O)c2ccccc2C4=O)C(=O)c2ccccc2C3=O)c1 (stereo not given)	nt	nt	nt	nt	nt	-17.3
Cc1cc(C(F)F)n2ncc(C(=O)NCCc3ccccc3Cl)c2n1	nt	8.1	0.0	0.9	8.0	nt
SMILES	Ecoli tolC	PostGolgi ctrl	PostGolgi yeast	PLAP act	Ecoli WT expand	HePTP inh
COc1ccc(CNc2nc3c(c(=O)n(Cc4ccc(F)cc4)c(=O)n3C)n2C)cc1	71.0*	19.8	-5.2	0.9	10.0	6.6
COC(=O)C1=C(N)Oc2cc(C)n(C)c(=O)c2C1c1ccc(Cl)c(Cl)c1 (stereo not given)	-12.0	45.5*	1.6	1.1	-2.0	8.9
COc1ccc(-c2noc(CN3CCC(Cc4ccccc4)CC3)n2)cc1	67.4*	nt	nt	1.3	nt	-5.8
O=C(NNC(=O)c1ccc(Cl)c([N+](=O)[O-])c1)c1cccc(Br)c1	nt	nt	nt	nt	nt	4.7
O=C(CCC(=O)OCC(=O)c1ccc(Br)cc1)Nc1ccc(Br)c2cccnc12	nt	38.1*	4.6	1	-16.0	nt
O=C(c1ccccc1)N1CCN(C(=O)c2cc3ccccc3o2)CC1	nt	30.7*	3.1	0.9	1.0	nt
Cc1ccc(C(C)C)c(Oc2nnnn2-c2ccccc2)c1	92.2*	20.8	0.5	0.9	8.0	-11.7
COc1ccc(CC(=O)NCC2(c3ccccc3)CCCC2)cc1	nt	nt	nt	nt	nt	6.2
CCOC(=O)c1cc2oc(C)cc2n1CC(=O)OC1CCCCC1	74.3*	11.8	-6.7	1	6.0	6.3
